Granule exo inh: lytic granule exocytosis inhibition; TALL-104 LAMP-1 surface exposure, flow cytometry; cells stimulated with thapsigargin and PMA; inhibition, % at 10 µM; 360,000 compounds, 0.66% hits; AID 651702;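 active = inhibition above about 55%, limit read from the data; inconclusive = no clear call, values can overlap the other calls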
Myeloid diff 2: myeloid differentiation induction; ER-HoxA9 myeloid progenitors, lysozyme-GFP differentiation, flow cytometry; calls only at 10 µM; 360,000 compounds, 1% hits;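 active = normalized GFP-positive differentiation at or above the plate's own cutoff, the solvent-only control mean plus 3 SD; inconclusive = no clear call, values can overlap the other calls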;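 note: cells exposed to compound for four days before flow analysis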
EBI2 antag: antagonists of human EBI2 receptor; P32249; EBI2 beta-arrestin recruitment, luminescence, 7a,25-OHC stimulated; inhibition, % at 5 µM; 360,000 compounds, 0.81% hits; AID 651636; in the data active = inhibition above about 38%;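 note: enzyme fragment complementation signal reports receptor beta-arrestin coupling in cells; 0% = agonist plus DMSO wells and 100% = wells without agonist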
MC4R antagonist: antagonists of human melanocortin 4 receptor (MC4R); 360,000 compounds, 0.48% hits; inhibition, % at 6.5 µM; P32245; AID 540295; MC4R-expressing cells, MTII-stimulated cAMP, LANCE TR-FRET;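 active = inhibition above its plate's cutoff, the mean of tested wells on that plate plus 3 SD, cut at about 29% in these data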;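 note: 0% = Melanotan II alone and 100% = Melanotan II plus saturating MCL0020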
Target sequence (P32245 whole entry, looked up): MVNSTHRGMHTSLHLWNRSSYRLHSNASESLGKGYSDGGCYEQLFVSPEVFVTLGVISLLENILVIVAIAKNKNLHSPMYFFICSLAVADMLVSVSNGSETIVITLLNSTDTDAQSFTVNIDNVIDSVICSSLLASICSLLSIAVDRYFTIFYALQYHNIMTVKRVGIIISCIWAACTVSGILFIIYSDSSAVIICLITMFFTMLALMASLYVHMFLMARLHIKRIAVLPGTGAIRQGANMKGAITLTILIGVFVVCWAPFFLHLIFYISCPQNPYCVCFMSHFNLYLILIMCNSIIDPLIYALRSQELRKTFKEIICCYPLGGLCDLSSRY
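Material – human MC4R-expressing U2OS cells · Repeats – no replicates · Detection – TR-FRET with Eu-cAMP and labeled anti-cAMP, 671 nm · Times – compound 30 min, challenge 1 h, detection 1 h · Compound – single nominal compound dose of 6.5 µM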
MC4R barr agon: activates human MC4R beta-arrestin recruitment. P32245. U2OS MC4R beta-arrestin complementation, luminescence; percent of melanotan II response, DMSO zero. activation, % at 8.9 µM. 360,000 compounds, 0.98% hits;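 active = activation above a per-plate cutoff, the mean activation of sample wells on that plate plus 3 SD, cut at about 8% in these data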
Starred values were filed as active, the others as inactive; i = inactive; ? = inconclusive; · = not tested or not shown; + = active, no number. The list is not random: actives were taken first. Their share in the collection is about 3.7%.

SMILES | Granule exo inh | Myeloid diff 2 | EBI2 antag | MC4R antagonist | MC4R barr agon
N#CCC(=O)Nc1ccc(C(=O)OCC(=O)C23CC4CC(CC(C4)C2)C3)cc1 | 7 | + | 6 | 5 | -4
COc1ccc(-c2noc(=O)n2CC(=O)N2CCC(Cc3ccccc3)CC2)cc1 | 16 | i | 7 | 1 | -3
COc1cccc(N2CCN(C(=O)c3cc4c(s3)-c3ccccc3OC4)CC2)c1 | 3 | i | 42 | 13 | 0
CCN1CCN(c2ccc(S(=O)(=O)N3CCCCC3)cc2NC(=O)/C=C/c2cc(OC)ccc2OC)CC1 | 60* | ? | 17 | 9 | -3
CCN1CCN(c2ccc(S(=O)(=O)N3CCCCC3)cc2NC(=O)Cc2ccccc2)CC1 | 9 | i | -14 | -1 | -1
Cc1sc(NC(=S)NC(=O)c2ccco2)c(C(N)=O)c1C | 17 | i | 11 | 12 | -1
CCOC(=O)C1=CCN(S(=O)(=O)c2ccc(C)cc2)C1c1ccccc1 (stereo not drawn) | -1 | i | -1 | · | ·
O=c1cc(CSc2ccc(Cl)cc2)nc(-c2ccccc2)[nH]1 | -6 | i | -5 | -6 | 1
CC(C)NC(=S)N/N=C/c1ccc2c(c1)OCCO2 | -5 | i | -5 | -1 | 0
CC(C)NC(=O)Nc1ccc2c(c1)C(=O)N([C@H](C)CO)C[C@@H](C)[C@@H](CN(C)C(=O)NC1CCCCC1)O2 | -3 | i | -15 | 1 | -1
Cc1cc(C)c(NC(=O)c2ccccc2CCc2ccccc2)c(C)c1 | -1 | i | 25 | 0 | 29*
Cn1nnc2c(C(N)=O)ncn2c1=O | 3 | + | -4 | 11 | 0
CNC(=S)N1N=C(c2ccc(C)cc2)CC1c1ccc(OC)c(OC)c1 (stereo not drawn) | 4 | i | 32 | 7 | 1
CCN(CC)S(=O)(=O)c1cc(C(=O)NCCN2CCOCC2)ccc1Cl | 1 | i | 0 | 3 | 0
O=C(CCn1ccc2cc(S(=O)(=O)N3CCCC3)ccc21)NCCc1ccccc1 | -2 | + | 5 | 3 | -4
CN1C[C@@H]2[C@@H]3C(=O)N(Cc4ccccc4)C(=O)[C@@H]3[C@](Cc3ccccc3)(C1=O)N2C(=O)c1ccccc1 | -4 | i | 6 | -3 | 0
Cc1ccc(S(=O)(=O)Nc2ccc(Cl)cn2)cc1C | -5 | i | 10 | 5 | -1
COc1ccc(C)cc1S(=O)(=O)N(CC(=O)NCc1ccc(Cl)cc1)Cc1ccccc1 | 5 | + | 23 | 3 | 3
CSc1ccc(/C=C(\C(=O)O)c2ccc(S(=O)(=O)N3CCCC3)s2)cc1 | 1 | i | 6 | -1 | -1
Cc1ccc(C)c(NNC(N)=S)c1 | 1 | i | 6 | 11 | -2
COc1ccc(C(=O)Nc2ccccc2-c2nnn(CC(N)=O)n2)cc1 | 0 | i | 4 | 4 | 1
CCOc1ccc(S(=O)(=O)N2CCC(C(=O)NCCc3ccccc3)CC2)cc1 | 20 | i | 3 | -2 | -1
CN(Cc1ccccc1)C(=O)c1ccc(NC(=O)C2CCCN(C(=O)OC(C)(C)C)C2)cc1 (stereo not drawn) | 38 | i | -7 | 8 | -1
Fc1ccc(-c2nc3c(-c4ccc(Cl)cc4)cnn3cc2CCN2CCOCC2)cc1 | 2 | i | 13 | 6 | 8.8*
Cc1c(CCOC(=O)c2ccccc2)sc[n+]1CC(=O)c1ccc(Br)cc1 | 95* | i | 12 | 13 | 1
SMILES | Granule exo inh | Myeloid diff 2 | EBI2 antag | MC4R antagonist | MC4R barr agon
C[n+]1c2n(c3ccccc31)N=C(c1ccc(Cl)cc1)CS2 | -1 | + | 8 | -13 | -1
Cc1cccc(N/N=C/c2ccc(C)s2)c1 | 61* | i | 15 | 4 | -1
Cc1ccc(C)c(NC(=S)N2CCN(c3cccc(C(F)(F)F)c3)CC2)c1 | 7 | i | 4 | 8 | 9.1*
COC(=O)c1cc(=O)n(Cc2ccco2)c(=Nc2ccc(F)c(Cl)c2)s1 | -14 | i | 55* | 16 | 1
Cc1cc(C)c(Nc2ncnc(N)n2)c(C)c1 | 3 | i | -11 | -2 | 1
NC(=O)C1=C[C@@H](c2coc3ccccc3c2=O)C[C@@H](OCCCCO)O1 | 3 | i | 1 | 3 | -1
CCOc1cccc(/C=N/Nc2ccc(S(=O)(=O)N(CC)CC)cn2)c1O | -4 | ? | 12 | 20 | 2
CCN(CC)C(=O)CS(=O)(=O)CC(=O)Nc1cc(OCCOC)c(Cl)cc1Cl | 0 | i | -4 | 15 | 0
CCOc1ccc(-c2cc(C(=O)N3CCN(c4ccccn4)CC3)c3ccccc3n2)cc1 | -1 | ? | -8 | -2 | -1
Cc1c(CCOC(=O)c2ccccc2)sc[n+]1Cc1ccccc1 | 8 | i | -5 | 3 | -1
Cc1ccc2nc(NC(=O)CSCc3ccccc3)sc2c1 | -4 | i | 8 | -5 | 8.9*
O=c1c(-c2nc3ccccc3s2)cccn1Cc1ccccc1 | -1 | + | 27 | 10 | 2
Cc1ccccc1-n1c(SCC(=O)c2c(N)n(C)c(=O)n(C)c2=O)nc2sc3c(c2c1=O)CCCC3 | 4 | + | 20 | 5 | 0
CCOC(=O)C1(C)CCCN(C(=O)c2cc(C#N)cs2)C1 (stereo not drawn) | -5 | i | -6 | 3 | -1
Cc1ccc(S(=O)(=O)N2CCOC23CCN(C(=O)c2ccccc2Br)CC3)cc1 | 8 | i | -6 | 10 | -2
O=c1cc[nH]c2ccc(OC(F)(F)F)cc12 | 1 | i | -10 | 2 | -2
Cc1cccc(C)c1NC(=O)C(C1CC1)n1c(=O)c(-c2cc3ccccc3[nH]2)nc2ccccc21 (stereo not drawn) | 9 | i | 11 | · | ·
CCC(C)c1ccccc1NC(=O)COC(=O)c1ccc2[nH]c3c(c2c1)CCCC3 (stereo not drawn) | 61* | + | 21 | 12 | 0
O=C(NC1CC2CCCC(C1)N2Cc1ccccc1)c1ccc([N+](=O)[O-])cc1 (stereo not drawn) | -3 | i | 6 | 2 | 0
CC1CC(=O)c2c(cc3c(-c4c(O)cc(O)c5c(O)c6c(cc45)OC(C)CC6=O)c(O)cc(O)c3c2O)O1 (stereo not drawn) | 8 | i | -9 | 65* | -2
O=C(O)c1ccc2c(c1)CC(c1ccccc1)OC2=O (stereo not drawn) | 1 | i | 8 | -3 | -1

Screening data from PubChem.
